“And” between values parts separate entries of the source, which are not always exact repeats. Equal values may be shown once.
Assays:
[1] = system: patients treated with mobocertinib 160 mg daily; assay: Safety and tolerability; format: in vivo, human; conditions: patients with EGFRex20ins treated at 160 mg daily (n=28); number (%) of patients
Procedure, shortened: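 Safety pooled phase 1 and phase 2 patients who received at least one dose at an initial 160 mg daily, given orally in continuous 28-day cycles. Treatment-related TEAEs were tallied at any grade and at grade ≥3. The EGFRex20ins NSCLC subgroup came from dose escalation plus expansion cohort 1. Grade 3–4 toxicity led to withholding the drug, with up to two dose reductions allowed.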

[2] = system: previously treated NSCLC with EGFRex20ins mutations; assay: Investigator-assessed antitumor activity; format: in vivo, human; conditions: for Best confirmed response: Stable disease: observed ≥6 weeks after first dose
[3] = 80 mg total daily dose (n=9), includes 80 mg daily and 40 mg twice daily

C=CC(=O)Nc1cc(Nc2ncc(C(=O)OC(C)C)c(-c3cn(C)c4ccccc34)n2)c(OC)cc1N(C)CCN(C)C [mobocertinib]
Treatment-related TEAE Diarrhea, Any Grade [1]: 23 (82)
Treatment-related TEAE Diarrhea, Grade ≥3 [1]: 9 (32)
Treatment-related TEAE Dry skin, Any Grade [1]: 5 (18)
Treatment-related TEAE Dry skin, Grade ≥3 [1]: 0
Treatment-related TEAE Dyspepsia, Any Grade [1]: 6 (21)
Treatment-related TEAE Dyspepsia, Grade ≥3 [1]: 0
Treatment-related TEAE Fatigue, Any Grade [1]: 4 (14)
Treatment-related TEAE Fatigue, Grade ≥3 [1]: 1 (4)
Treatment-related TEAE GERD, Any Grade [1]: 3 (11)
Treatment-related TEAE GERD, Grade ≥3 [1]: 0
Treatment-related TEAE Increased lipase, Any Grade [1]: 7 (25)
Treatment-related TEAE Increased lipase, Grade ≥3 [1]: 2 (7)
Treatment-related TEAE Nausea, Any Grade [1]: 11 (39)
Treatment-related TEAE Nausea, Grade ≥3 [1]: 3 (11)
Treatment-related TEAE Paronychia, Any Grade [1]: 8 (29)
Treatment-related TEAE Paronychia, Grade ≥3 [1]: 0
Treatment-related TEAE Pruritus, Any Grade [1]: 5 (18)
Treatment-related TEAE Pruritus, Grade ≥3 [1]: 0
Treatment-related TEAE Rash maculo-papular, Any Grade [1]: 7 (25)
Treatment-related TEAE Rash maculo-papular, Grade ≥3 [1]: 1 (4)
Treatment-related TEAE Rash, Any Grade [1]: 13 (46)
Treatment-related TEAE Rash, Grade ≥3 [1]: 0
Treatment-related TEAE Stomatitis, Any Grade [1]: 6 (21)
Treatment-related TEAE Stomatitis, Grade ≥3 [1]: 2 (7)
Treatment-related TEAE Vomiting, Any Grade [1]: 10 (36)
Treatment-related TEAE Vomiting, Grade ≥3 [1]: 2 (7)
Best confirmed response: Not evaluated ([2]; 80 mg total daily dose (n=9)): 0 n (%)
Best confirmed response: Progressive disease ([2]; 80 mg total daily dose (n=9)): 1 (11) n (%)
Best confirmed response: Complete response [2, 3]: 1 (11) n (%)
Best confirmed response: Partial response [2, 3]: 1 (11) n (%)
Best confirmed response: Stable disease ([2]; 80 mg total daily dose (n=9)): 6 (67) n (%)
confirmed ORR ([2]; 120 mg daily (4/21)): 19%
Best confirmed response: Complete response ([2]; 120 mg daily (n=21)): 1 (5) n (%)
Best confirmed response: Not evaluated ([2]; 120 mg daily (n=21)): 3 (14) n (%)
Best confirmed response: Partial response ([2]; 120 mg daily (n=21)): 3 (14) n (%)
Best confirmed response: Progressive disease ([2]; 120 mg daily (n=21)): 3 (14) n (%)
Best confirmed response: Stable disease ([2]; 120 mg daily (n=21)): 11 (52) n (%)
investigator-assessed confirmed ORR ([2]; 160 mg daily (12/28; 95% CI 24–63%)): 43%
disease control rate ([2]; 160 mg daily (24/28; 95% CI 67–96%)): 86%
Best confirmed response: Complete response ([2]; 160 mg daily (n=28)): 0 n (%)
Best confirmed response: Not evaluated ([2]; 160 mg daily (n=28)): 2 (7) n (%)
Best confirmed response: Partial response ([2]; 160 mg daily (n=28)): 12 (43) n (%)
Best confirmed response: Progressive disease ([2]; 160 mg daily (n=28)): 2 (7) n (%)
Best confirmed response: Stable disease ([2]; 160 mg daily (n=28)): 12 (43) n (%)
median PFS ([2]; 160 mg daily, 28 EGFRex20ins patients (95% CI 4.4–15.6)): 7.3 months and 7 months
median duration of response in confirmed responders ([2]; 160 mg daily, 28 EGFRex20ins patients (95% CI 5.0–not reached)): 14 months and 13.9 months
12-month event-free rate (PFS) ([2]; 160 mg daily, 28 EGFRex20ins patients (95% CI 16–53%)): 34%
investigator-assessed confirmed ORR ([2]; 160 mg daily, patients with baseline brain metastases (3/12; 95% CI 5–57%)): 25%
median investigator-assessed PFS ([2]; 160 mg daily, patients with baseline brain metastases (95% CI 1.8–15.9)): 3.7 months
12-month event-free rate (PFS) ([2]; 160 mg daily, patients with baseline brain metastases (95% CI 3–52%)): 23%
investigator-assessed confirmed ORR ([2]; 160 mg daily, patients without baseline brain metastases (9/16; 95% CI 30–80%)): 56%
median duration of response in confirmed responders ([2]; 160 mg daily, patients without baseline brain metastases (95% CI 5.0–16.6)): 13.8 months
12-month event-free rate (PFS) ([2]; 160 mg daily, patients without baseline brain metastases (95% CI 18–66%)): 43%
confirmed ORR ([2]; 5–40 mg daily (0/12)): 0%
Best confirmed response: Complete response ([2]; 5–40 mg daily (n=12)): 0 n (%)
Best confirmed response: Not evaluated ([2]; 5–40 mg daily (n=12)): 2 (17) n (%)
Best confirmed response: Partial response ([2]; 5–40 mg daily (n=12)): 0 n (%)
Best confirmed response: Progressive disease ([2]; 5–40 mg daily (n=12)): 7 (58) n (%)
confirmed ORR ([2]; 5–40 mg daily (n=12)): 0 [0–26] n (%) [95% CI]
Best confirmed response: Stable disease ([2]; 5–40 mg daily (n=12)): 3 (25) n (%)
confirmed ORR ([2]; 80-mg total daily dose (2/9)): 22%

From PMC8295177 (Cancer discovery, 2021)
